Data reported in ChEMBL document CHEMBL1126564, “Synthesis and antimicrobial evaluation of a series of 7-[3-amino (or aminomethyl)-4-aryl (or cyclopropyl)-1-pyrrolidinyl]-4-quinolone- and -1,8-naphthyridone-3-carboxylic acids” (1993).
≈ marks a conversion by molar mass, not a printed value.

Experiments:
Assay type in all cases: functional
Streptococcus pneumoniae = assay: Minimum inhibitory concentration against Streptococcus pneumoniae SV-1
Procedure, shortened: (§1)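 Standard microdilution method against a panel of five Gram-negative and five Gram-positive bacterial strains. The MIC (µg/mL) was recorded for each strain.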

Escherichia coli = assay: Minimum inhibitory concentration against Escherichia coli Vogel; procedure, shortened: as §1
Mus musculus [1] = species: Mus musculus; assay: Median protective dose determined in acute lethal system infection caused by Escherichia coli vogel in CD-1 mice (single dose perorally); conditions: po, read-out: PD50
Procedure, shortened: (§2)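 Acute lethal systemic infection in female Charles River CD-1 mice; compound given once, orally (po) or subcutaneously (sc), at the time of challenge. Median protective dose (PD50, mg/kg) derived from survival.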

Enterobacter cloacae = assay: Minimum inhibitory concentration against […] MA-2646; procedure, shortened: as §1
Mus musculus [2] = species: Mus musculus; assay: Median protective dose determined in acute lethal system infection caused by Streptococcus pyogenes C-203 in CD-1 mice (single dose perorally); conditions: po, read-out: PD50; procedure, shortened: as §2
Staphylococcus aureus [3] = assay: Minimum inhibitory concentration against Staphylococcus aureus H-228; procedure, shortened: as §1
Klebsiella pneumoniae = assay: Minimum inhibitory concentration against Klebsiella pneumoniae MGH-2; procedure, shortened: as §1
Mus musculus [4] = assay: Median protective dose determined in acute lethal system infection caused by Streptococcus pyogenes C-203 in CD-1 mice (single dose sc); conditions: read-out: PD50; procedure, shortened: as §2
Enterococcus faecalis = assay: Minimum inhibitory concentration against […] MGH-2; procedure, shortened: as §1
Mus musculus [5] = assay: Median protective dose determined in acute lethal system infection caused by Escherichia coli vogel in CD-1 mice (single dose sc); conditions: read-out: PD50; procedure, shortened: as §2
Pseudomonas aeruginosa = assay: Minimum inhibitory concentration against Pseudomonas aeruginosa UI-18; procedure, shortened: as §1
Staphylococcus aureus [6] = assay: Minimum inhibitory concentration against Staphylococcus aureus UC-76; procedure, shortened: as §1
Providencia rettgeri = assay: Minimum inhibitory concentration against Providencia rettgeri M-1771; procedure, shortened: as §1
Streptococcus pyogenes = assay: Minimum inhibitory concentration against Streptococcus pyogenes C-203; procedure, shortened: as §1
[7] = Streptococcus pneumoniae, read-out: MIC
[8] = Escherichia coli, read-out: MIC
[9] = Enterobacter cloacae, read-out: MIC
[10] = Staphylococcus aureus, read-out: MIC
[11] = Klebsiella pneumoniae, read-out: MIC
[12] = Enterococcus faecalis, read-out: MIC
[13] = Pseudomonas aeruginosa, read-out: MIC
[14] = Providencia rettgeri, read-out: MIC
[15] = Streptococcus pyogenes, read-out: MIC

SMILES | ED50 (Mus musculus [1]) | ED50 (Mus musculus [2]) | ED50 (Mus musculus [4]) | ED50 (Mus musculus [5]) | MIC (Streptococcus pneumoniae; [7]) | MIC (Escherichia coli; [8]) | MIC (Enterobacter cloacae; [9]) | MIC (Staphylococcus aureus [3]; [10]) | MIC (Klebsiella pneumoniae; [11]) | MIC (Enterococcus faecalis; [12]) | MIC (Pseudomonas aeruginosa; [13]) | MIC (Staphylococcus aureus [6]; [10]) | MIC (Providencia rettgeri; [14]) | MIC (Streptococcus pyogenes; [15]) | also measured
COc1ccccc1C1CN(c2nc3c(cc2F)c(=O)c(C(=O)O)cn3C2CC2)CC1N (stereo in doubt) | 37 mg/kg | 44 mg/kg | 22 mg/kg | 28 mg/kg |  |  |  |  |  |  |  |  |  |  | MIC (Streptococcus pneumoniae): 0.1 µg/mL (≈ 0.228 µM); MIC (Escherichia coli): 0.2 µg/mL (≈ 0.456 µM); MIC (Enterobacter cloacae): 0.2 µg/mL (≈ 0.456 µM); MIC (Staphylococcus aureus [3]): 0.1 µg/mL (≈ 0.228 µM); MIC (Klebsiella pneumoniae): 0.4 µg/mL (≈ 0.912 µM); MIC (Enterococcus faecalis): 0.2 µg/mL (≈ 0.456 µM); MIC (Pseudomonas aeruginosa): 3.1 µg/mL (≈ 7.07 µM); MIC (Staphylococcus aureus [6]): 0.05 µg/mL (≈ 0.114 µM); MIC (Providencia rettgeri): 0.8 µg/mL (≈ 1.82 µM); MIC (Streptococcus pyogenes): 0.2 µg/mL (≈ 0.456 µM)
NC1CN(c2c(F)cc3c(=O)c(C(=O)O)cn(C4CC4)c3c2F)CC1c1ccccc1 (trans isomer) | 15.5 mg/kg | 10 mg/kg | 1.6 mg/kg | 7 mg/kg | 0.1 µg/mL (≈ 0.235 µM) | 0.025 µg/mL (≈ 0.0588 µM) | 0.025 µg/mL (≈ 0.0588 µM) | 0.025 µg/mL (≈ 0.0588 µM) | 0.05 µg/mL (≈ 0.118 µM) | 0.1 µg/mL (≈ 0.235 µM) | 0.8 µg/mL (≈ 1.88 µM) | 0.013 µg/mL (≈ 0.0306 µM) | 0.1 µg/mL (≈ 0.235 µM) | 0.1 µg/mL (≈ 0.235 µM) | 
NC1CN(c2nc3c(cc2F)c(=O)c(C(=O)O)cn3C2CC2)CC1c1ccccc1 (stereo not drawn) | 11 mg/kg |  |  | 6.5 mg/kg | 0.1 µg/mL (≈ 0.245 µM) | 0.1 µg/mL (≈ 0.245 µM) | 0.1 µg/mL (≈ 0.245 µM) | 0.1 µg/mL (≈ 0.245 µM) | 0.2 µg/mL (≈ 0.49 µM) | 0.2 µg/mL (≈ 0.49 µM) | 1.6 µg/mL (≈ 3.92 µM) | 0.05 µg/mL (≈ 0.122 µM) | 0.4 µg/mL (≈ 0.979 µM) | 0.2 µg/mL (≈ 0.49 µM) | 
NC1CN(c2c(F)cc3c(=O)c(C(=O)O)cn(C4CC4)c3c2F)CC1c1ccc(F)cc1 (trans isomer) |  | 44 mg/kg | 40 mg/kg |  | 0.1 µg/mL (≈ 0.226 µM) | 0.1 µg/mL (≈ 0.226 µM) | 0.1 µg/mL (≈ 0.226 µM) | 0.025 µg/mL (≈ 0.0564 µM) | 0.1 µg/mL (≈ 0.226 µM) | 0.1 µg/mL (≈ 0.226 µM) | 1.6 µg/mL (≈ 3.61 µM) | 0.013 µg/mL (≈ 0.0293 µM) | 0.2 µg/mL (≈ 0.451 µM) | 0.1 µg/mL (≈ 0.226 µM) | 
NCC1CN(c2nc3c(cc2F)c(=O)c(C(=O)O)cn3C2CC2)CC1c1ccco1 (trans isomer) |  | 36 mg/kg | 4.2 mg/kg |  | 0.025 µg/mL (≈ 0.0606 µM) | 0.1 µg/mL (≈ 0.242 µM) | 0.2 µg/mL (≈ 0.485 µM) | 0.05 µg/mL (≈ 0.121 µM) | 0.1 µg/mL (≈ 0.242 µM) | 0.05 µg/mL (≈ 0.121 µM) | 0.4 µg/mL (≈ 0.97 µM) | 0.013 µg/mL (≈ 0.0315 µM) | 0.2 µg/mL (≈ 0.485 µM) | 0.05 µg/mL (≈ 0.121 µM) | 
CC(C)c1ccc(C2CN(c3c(F)cc4c(=O)c(C(=O)O)cn(C5CC5)c4c3F)CC2N)cc1 (trans isomer) |  | 100 mg/kg | 90 mg/kg |  | 0.2 µg/mL (≈ 0.428 µM) | 0.4 µg/mL (≈ 0.856 µM) | 0.4 µg/mL (≈ 0.856 µM) | 0.05 µg/mL (≈ 0.107 µM) | 0.4 µg/mL (≈ 0.856 µM) | 0.2 µg/mL (≈ 0.428 µM) | 3.1 µg/mL (≈ 6.63 µM) | 0.025 µg/mL (≈ 0.0535 µM) | 0.4 µg/mL (≈ 0.856 µM) | 0.2 µg/mL (≈ 0.428 µM) | 
NC1CN(c2c(F)cc3c(=O)c(C(=O)O)cn(C4CC4)c3c2F)CC1c1ccc(O)cc1 (trans isomer) | 100 mg/kg |  |  | 50 mg/kg | 0.1 µg/mL (≈ 0.227 µM) | 0.1 µg/mL (≈ 0.227 µM) | 0.1 µg/mL (≈ 0.227 µM) | 0.1 µg/mL (≈ 0.227 µM) | 0.1 µg/mL (≈ 0.227 µM) | 0.1 µg/mL (≈ 0.227 µM) | 1.6 µg/mL (≈ 3.62 µM) | 0.025 µg/mL (≈ 0.0566 µM) | 0.2 µg/mL (≈ 0.453 µM) | 0.1 µg/mL (≈ 0.227 µM) | 
NCC1CN(c2c(F)cc3c(=O)c(C(=O)O)cn(C4CC4)c3c2F)CC1c1ccccc1 (trans isomer) |  | 10 mg/kg | 1.6 mg/kg |  | 0.013 µg/mL (≈ 0.0296 µM) | 0.05 µg/mL (≈ 0.114 µM) | 0.05 µg/mL (≈ 0.114 µM) | 0.013 µg/mL (≈ 0.0296 µM) | 0.05 µg/mL (≈ 0.114 µM) | 0.013 µg/mL (≈ 0.0296 µM) | 0.8 µg/mL (≈ 1.82 µM) | 0.003 µg/mL (≈ 0.00683 µM) | 0.1 µg/mL (≈ 0.228 µM) | 0.013 µg/mL (≈ 0.0296 µM) | 
NC1CN(c2nc3c(cc2F)c(=O)c(C(=O)O)cn3C2CC2)CC1c1ccc(F)cc1 (trans isomer) | 18 mg/kg |  |  | 9 mg/kg | 0.2 µg/mL (≈ 0.469 µM) | 0.1 µg/mL (≈ 0.235 µM) | 0.1 µg/mL (≈ 0.235 µM) | 0.1 µg/mL (≈ 0.235 µM) | 0.2 µg/mL (≈ 0.469 µM) | 0.1 µg/mL (≈ 0.235 µM) | 1.6 µg/mL (≈ 3.75 µM) | 0.025 µg/mL (≈ 0.0586 µM) | 0.4 µg/mL (≈ 0.938 µM) | 0.2 µg/mL (≈ 0.469 µM) | 
Nc1ccc(C2CN(c3c(F)cc4c(=O)c(C(=O)O)cn(C5CC5)c4c3F)CC2N)cc1 (trans isomer) | 10 mg/kg |  |  | 1.6 mg/kg | 0.1 µg/mL (≈ 0.227 µM) | 0.05 µg/mL (≈ 0.114 µM) | 0.05 µg/mL (≈ 0.114 µM) | 0.1 µg/mL (≈ 0.227 µM) | 0.1 µg/mL (≈ 0.227 µM) | 0.1 µg/mL (≈ 0.227 µM) | 0.8 µg/mL (≈ 1.82 µM) | 0.025 µg/mL (≈ 0.0568 µM) | 0.2 µg/mL (≈ 0.454 µM) | 0.1 µg/mL (≈ 0.227 µM) | 
Nc1ccc(C2CN(c3nc4c(cc3F)c(=O)c(C(=O)O)cn4C3CC3)CC2N)cc1 (trans isomer) | 24 mg/kg |  |  | 3.1 mg/kg | 0.2 µg/mL (≈ 0.472 µM) | 0.1 µg/mL (≈ 0.236 µM) | 0.1 µg/mL (≈ 0.236 µM) | 0.2 µg/mL (≈ 0.472 µM) | 0.2 µg/mL (≈ 0.472 µM) | 0.2 µg/mL (≈ 0.472 µM) | 1.6 µg/mL (≈ 3.78 µM) | 0.05 µg/mL (≈ 0.118 µM) | 0.4 µg/mL (≈ 0.945 µM) | 0.2 µg/mL (≈ 0.472 µM) | 
NCC1CN(c2nc3c(cc2F)c(=O)c(C(=O)O)cn3C2CC2)CC1c1ccccc1 (trans isomer) |  | 27 mg/kg | 4.5 mg/kg |  | 0.013 µg/mL (≈ 0.0308 µM) | 0.05 µg/mL (≈ 0.118 µM) | 0.05 µg/mL (≈ 0.118 µM) | 0.025 µg/mL (≈ 0.0592 µM) | 0.05 µg/mL (≈ 0.118 µM) | 0.025 µg/mL (≈ 0.0592 µM) | 0.8 µg/mL (≈ 1.89 µM) | 0.006 µg/mL (≈ 0.0142 µM) | 0.1 µg/mL (≈ 0.237 µM) | 0.025 µg/mL (≈ 0.0592 µM) | 
